Active and inactive are the calls of the source. No cut-off for these calls is given here.
Key:
[1] = molecular target: Replicase polyprotein 1ab (Severe acute respiratory syndrome coronavirus 2) (UniProt P0DTD1); assay: Inhibition of C-terminal His tagged SARS CoV-2 main protease transfected in Escherichia coli BL21 (DE3) using 2-Abz-Ser-AlaVal-Leu-Gln-Ser-Gly-Tyr(3-NO2)-Arg-OH as substrate at 50 uM preincubated for 15 mins followed by substrate addition and measured after 15 mins by FRET assay relative to control; settings: time 30.0 min
[2] = molecular target: Replicase polyprotein 1ab (Severe acute respiratory syndrome coronavirus 2) (UniProt P0DTD1); assay: Binding affinity to C-terminal His tagged SARS CoV-2 main protease transfected in Escherichia coli BL21 (DE3) assessed as covalent bond formation by measuring mass adduct at 100 uM by ESI-TOF analysis
Summary of the method: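 Compounds at 100 μM incubated with active Mpro (3 μM) in 50 mM Tris-HCl pH 7.4, 100 mM NaCl, 20% v/v ethylene glycol, 0.0016% Brij 58; adducts sought by LC-ESI-TOF MS, C18 column, water/acetonitrile with 0.1% formic acid gradient, negative mode.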

Genome polyprotein [3] = molecular target: T1, Genome polyprotein (dengue virus type 2, UniProt P29990); assay: Chemical stability of the compound in DENV2 NS2B-NS3 protease assay buffer assessed as DENV2 NS2B-NS3 protease-mediated amide bond cleavage by measuring reduction in AUC at 100 uM measured after 8 hrs by HPLC analysis; assay type: ADME; settings: dengue virus type 2, buffer
Summary of the method: (§1)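 Compound incubated with isolated protease (SARS-CoV-2 Mpro or DENV-2 protease) in that enzyme's assay buffer for 8 h; remaining compound quantified by HPLC with UV/Vis detection (peak AUC).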

HeLa [4] = assay: Cytotoxicity against human HeLa cells expressing luciferase-based DENV-2 protease reporter system assessed as reduction in cell viability by celltiter-blue assay; assay type: toxicity
Summary of the method: (§2)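 CellTiter-Blue viability in HeLa reporter cells or Huh-7 cells, on plates run in parallel with the reporter or titer-reduction assay under the same treatment; each concentration in triplicate.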

[5] = Permeability of compound in PBS at pH 7.4 measured after 5 hrs by HPLC-UV based PAMPA assay; assay type: ADME; settings: pH 7.4, 5 h
[6] = Selectivity index, ratio of CC50 for cytotoxicity against human HeLa cells expressing luciferase-based DENV-2 protease reporter system to EC50 for inhibition of full length DENV2 NS2B-NS3 protease in human HeLa cells expressing luciferase reporter gene; assay type: toxicity, cell-based; settings: read-out: Ratio CC50/EC50
[7] = molecular target: T2, Replicase polyprotein 1ab (Severe acute respiratory syndrome coronavirus 2, UniProt P0DTD1); assay: Inhibition of C-terminal His tagged SARS CoV-2 main protease transfected in Escherichia coli BL21 (DE3) using 2-Abz-Ser-AlaVal-Leu-Gln-Ser-Gly-Tyr(3-NO2)-Arg-OH as substrate preincubated for 15 mins followed by substrate addition and measured after 15 mins by FRET assay
[8] = molecular target: Genome polyprotein (dengue virus type 2) (UniProt P29990); assay: Inhibition of full length DENV2 NS2B-NS3 protease in human HeLa cells expressing luciferase reporter gene at 12.5 uM incubated for 24 hrs by luminescence analysis relative to control; assay type: cell-based
Summary of the method: (§3)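 Stable DENV2pro reporter HeLa cells seeded at 2×10^4 per well and dosed immediately; 24 h at 37 °C, lysed 15 min, coelenterazine (2.75 μM in PBS) injected, luminescence read 5 s. Triplicates; % inhibition vs untreated cells; EC50 by 4-parameter fit with cell-free background subtraction.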

[9] = molecular target: Replicase polyprotein 1ab (Severe acute respiratory syndrome coronavirus 2) (UniProt P0DTD1); assay: Inhibition of C-terminal His tagged SARS CoV-2 main protease transfected in Escherichia coli BL21 (DE3) at 50 uM incubated in presence of DTT
Summary of the method: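 Mpro fluorogenic inhibition assay repeated with 1 mM DTT added to the assay buffer.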

HeLa [10] = assay: Cytotoxicity against human HeLa cells expressing renilla luciferase reporter construct assessed as reduction in cell viability at 12.5 uM by luciferase based analysis; assay type: toxicity
Genome polyprotein [11] = molecular target: T1, Genome polyprotein; assay: Inhibition of full length DENV2 NS2B-NS3 protease in human HeLa cells expressing luciferase reporter gene incubated for 24 hrs by luminescence analysis; assay type: cell-based; summary of the method: as §3
[12] = molecular target: Replicase polyprotein 1ab (Severe acute respiratory syndrome coronavirus 2) (UniProt P0DTD1); assay: Potency index, ratio of boceprevir IC50 to test compound IC50 for inhibition of C-terminal His tagged SARS CoV-2 main protease transfected in Escherichia coli BL21 (DE3) using 2-Abz-Ser-AlaVal-Leu-Gln-Ser-Gly-Tyr(3-NO2)-Arg-OH as substrate preincubated for 15 mins followed by substrate addition and measured after 15 mins by FRET assay; settings: time 30.0 min
[13] = molecular target: Replicase polyprotein 1ab (Severe acute respiratory syndrome coronavirus 2) (UniProt P0DTD1); assay: […] inhibition of C-terminal His tagged SARS CoV-2 main protease transfected in Escherichia coli BL21 (DE3) assessed as decrease in Vmax with constant Km using varying concentrations of 2-Abz-Ser-AlaVal-Leu-Gln-Ser-Gly-Tyr(3-NO2)-Arg-OH as substrate by Michaelis-Menten analysis
[14] = molecular target: Replicase polyprotein 1ab (Severe acute respiratory syndrome coronavirus 2) (UniProt P0DTD1); assay: Reversible inhibition of C-terminal His tagged SARS CoV-2 main protease transfected in Escherichia coli BL21 (DE3) at 100 uM preincubated for 2 hrs followed by dilution to 3 uM and substrate addition measured after 15 mins by fluorimetric assay; settings: time 135.0 min
Huh-7 = assay: Cytotoxicity against human Huh-7 cells infected with Dengue virus serotype 2 assessed as reduction in cell viability by celltiter-blue assay; assay type: toxicity, cell-based; summary of the method: as §2
[15] = molecular target: T2, Replicase polyprotein 1ab; assay: Chemical stability of the compound in SARS-CoV-2 main protease assay buffer assessed as SARS-CoV-2 main protease-mediated amide bond cleavage at 100 uM measured after 8 hrs by HPLC based UV-Vis analysis; assay type: ADME; settings: severe acute respiratory syndrome coronavirus 2, buffer; summary of the method: as §1
dengue virus type 2 = assay: Antiviral activity against Dengue virus serotype 2 infected in Huh-7 cells assessed as reduction in virus titer at 12.5 uM incubated for 48 hrs followed by infection of Vero E6 cells with supernatant and measured after 7 days by crystal violet staining based analysis relative to control; assay type: functional; set-up: scale not given: the % may be the effect or the level left; settings: time 9 day
Summary of the method: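 Huh-7 cells (1×10^4/well, overnight) infected with DENV-2 at MOI 1 for 2 h, medium changed, compound added; 48 h, triplicate supernatants pooled. Titer by plaque assay: Vero E6 infected 1 h with 10^-1 to 10^-6 dilutions, plaque medium 7 days, formaldehyde-fixed, crystal violet stained, plaques counted.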

[16] = molecular target: T2, Replicase polyprotein 1ab; assay: Inhibition of C-terminal His tagged SARS CoV-2 main protease transfected in Escherichia coli BL21 (DE3) assessed as inhibition constant by Michaelis-Menten analysis
Trypsin = Trypsin (Homo sapiens, UniProt P07477+P07478+P35030); assay: Inhibition of trypsin (unknown origin) using Boc-Val-Pro-Arg-AMC as substrate assessed as enzymatic cleavage preincubated for 15 mins followed by substrate addition and measured after 15 mins by Continuous fluorimetric assay; assay type: protein assay
[17] = Selectivity index, ratio of EC50 for inhibition of full length DENV2 NS2B-NS3 protease in human HeLa cells expressing luciferase reporter gene to IC50 for inhibition of C-terminal His tagged SARS CoV-2 main protease transfected in Escherichia coli BL21 (DE3); assay type: cell-based

Row | SMILES | inhibition [1] [%] | CC50 (HeLa [4]) [µM] | permeability [5] | IC50 [7] [µM] | inhibition [8] [%] | EC50 (Genome polyprotein [11]) [µM] | further results
1 | CC(C)(C)NC(=O)N[C@H](C(=O)N1C[C@H]2[C@@H]([C@H]1C(=O)NC(CC1CCC1)C(=O)C(N)=O)C2(C)C)C(C)(C)C (some centres undefined) | 70.8 | – | – | – | – | – | Activity [2]: Active
2 | O=C(Nc1ccc2c(c1)B(O)OC2)c1cccc(OCc2ccc(Cl)cc2)c1 | 43.5 | 75.3 | – | – | – | – | Stability (Genome polyprotein [3]): Stable
3 | N#Cc1ccc(COc2cccc(C(=O)Nc3ccc4c(c3)B(O)OC4)c2)cc1 | 43.4 | > 200 | Permeable | – | – | – | –
4 | O=C(Nc1ccc2c(c1)B(O)OC2)c1cccc(OCc2c(Cl)cccc2Cl)c1 | 32.6 | 39.7 | Permeable | – | – | – | selectivity ratio [6]: 74
5 | O=C(Nc1ccc2c(c1)B(O)OC2)c1cccc(OCc2ccccc2)n1 | 99.6 | 124 | – | 38.5 | – | – | –
6 | N=C(N)Nc1ccc2c(c1)B(O)OC2 | 88 | > 100 | Impermeable | 10 | < 10 | – | inhibition [9]: Active; Activity (HeLa [10]): Non-Toxic
7 | O=C(Nc1ccc2c(c1)B(O)OC2)c1cccc(NCc2ccccc2)c1 | 46.9 | 144 | – | 56.9 | 73.6 | 5.2 | –
8 | O=C(Nc1ccc2c(c1)B(O)OC2)c1ccccc1OCc1ccccc1 | 40.6 | > 50 | Permeable | – | 66.7 | 6.1 | –
9 | O=C(Nc1ccc2c(c1)B(O)OC2)c1cccc(OCc2ccccc2)c1 | 99.6 | 55.2 | Permeable | 6.1 | 81.2 | 2.4 | Ratio IC50 [12]: 3; inhibition [13]: Active; inhibition [14]: Active; Stability (Genome polyprotein [3]): Stable; Activity (Huh-7): Non-Toxic; Stability [15]: Stable; Activity (dengue virus type 2): 67.4%; Ki [16]: 6.2 µM; inhibition [9]: Active; Activity (HeLa [10]): Non-Toxic
10 | O=S(=O)(Nc1ccc2c(c1)B(O)OC2)c1ccc(Cl)cc1 | < 10 | > 50 | Permeable | – | 51.6 | 9.2 | –
11 | O=C(Nc1ccc2c(c1)B(O)OC2)c1ccc(Oc2ccccc2)cc1 | 19.5 | > 50 | Permeable | – | 79.7 | 3.5 | Stability (Genome polyprotein [3]): Stable
12 | O=C(Nc1ccc2c(c1)B(O)OC2)c1ccc(OCc2ccc(Cl)cc2)cc1 | 20.4 | > 50 | Permeable | – | 31.3 | 14.5 | Stability (Genome polyprotein [3]): Stable
13 | N=C(N)Nc1ccc(C(=O)Nc2ccc3c(c2)B(O)OC3)cc1 | 87.4 | > 200 | – | 13.9 | 23 | – | Stability [15]: Stable; IC50 (Trypsin): 61.4 µM; inhibition [9]: Active; Activity (HeLa [10]): Non-Toxic
14 | O=C(Oc1cncc(Cl)c1)c1cccs1 | 95 | – | – | 1.7 | – | – | –
15 | O=C(Nc1cccc(B(O)O)c1)c1cccc(OCc2ccccc2)c1 | < 10 | > 50 | Permeable | – | 65.1 | 12.5 | Ratio [17]: 5; Activity (HeLa [10]): Non-Toxic
16 | O=C(Nc1cccc(C(=O)Nc2ccc3c(c2)B(O)OC3)c1)c1ccccc1 | 45.6 | > 200 | – | 52.3 | 51.5 | 13.1 | Stability [15]: Stable
17 | O=C(NCc1ccc(B(O)O)cc1)c1cccc(OCc2ccccc2)c1 | 18.5 | > 50 | – | – | 29.3 | 14 | Ratio [17]: 5
18 | Cc1cccc(COc2cccc(C(=O)Nc3ccc4c(c3)B(O)OC4)c2)c1 | 55.5 | 72.6 | – | 59.8 | 85.2 | – | Activity (Huh-7): Non-Toxic; Activity (dengue virus type 2): 72.6%
